Assay results reported in ChEMBL document CHEMBL3352330, “Discovery of azetidine based ene-amides as potent bacterial enoyl ACP reductase (FabI) inhibitors” (Eur J Med Chem, 2014).
pIC50: −log10 of the molar value. Values after ≈ are worked out from the molar mass of the structure shown.

Columns and labels:
[1] = tested on: Staphylococcus epidermidis; assay: Antibacterial activity against methicillin-resistant Staphylococcus epidermidis AUCC 704 after 16 to 20 hrs by broth microdilution method; type: functional
Summary of the method: (§1)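 Broth microdilution in MHB, serial two-fold compound dilutions; final inoculum 5 × 10⁵ CFU/mL; broth, compound and organism controls in duplicate; S. aureus ATCC 29213 as quality control strain; incubation 35 °C, 16–20 h, ambient air; growth read by unaided eye with viewing device, end point set against no-antibiotic control wells.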

[2] = molecular target: T1, Enoyl-[acyl-carrier-protein] reductase [NADPH] FabI (Staphylococcus aureus) (UniProt Q6GI75); assay: Inhibition of Staphylococcus aureus FabI-mediated reduction of enoyl-ACP preincubated at 1 uM for 30 mins measured after 2 hrs by spectrophotometry
T1 sequence (whole entry): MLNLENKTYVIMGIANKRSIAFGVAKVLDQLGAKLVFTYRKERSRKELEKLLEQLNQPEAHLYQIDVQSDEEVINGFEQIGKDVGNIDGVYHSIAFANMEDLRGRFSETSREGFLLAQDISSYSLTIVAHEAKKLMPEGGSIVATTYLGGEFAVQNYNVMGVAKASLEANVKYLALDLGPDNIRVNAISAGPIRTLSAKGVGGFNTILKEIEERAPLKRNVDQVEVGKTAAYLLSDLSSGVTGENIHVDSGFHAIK
Summary of the method: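 Spectrophotometric FabI assay in 100 mM sodium ADA buffer, pH 6.5. Enzyme (2400 ng/assay) preincubated 30 min with NADH and compound. Reaction started with crotonoyl CoA. After 2 h at room temperature, NADH oxidation read as the fall in absorbance at 340 nm.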

[3] = tested on: Staphylococcus aureus; assay: Antibacterial activity against methicillin-resistant Staphylococcus aureus ATCC 33591 after 16 to 20 hrs by broth microdilution method; type: functional; summary of the method: as §1
[4] = tested on: Staphylococcus aureus; assay: Antibacterial activity against methicillin-sensitive Staphylococcus aureus ATCC 29213 after 16 to 20 hrs by broth microdilution method; type: functional; summary of the method: as §1
[5] = molecular target: T2, Enoyl-[acyl-carrier-protein] reductase [NADPH] FabI (Staphylococcus aureus, UniProt Q6GI75); assay: Inhibition of Staphylococcus aureus FabI-mediated reduction of enoyl-ACP preincubated for 30 mins measured after 2 hrs by spectrophotometry
T2 sequence (Q6GI75 whole entry): T1 sequence (whole entry)

[6] = Tmax in Swiss albino CD-1 mouse at 10 mg/kg, po administered as single dose; type: ADME, organism-based; parameters: dose 10 mg/kg, route oral; settings: in vivo
Summary of the method: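 Oral gavage, 10 mg/kg single dose, given as a suspension in 0.25% Tween 80 with 0.225% sodium carboxymethyl cellulose. Blood drawn from the retro-orbital plexus into EDTA at set times (sparse sampling, n = 3 per time point). Plasma stored at −20 °C and assayed by LC-MS/MS. Parameters from non-compartmental analysis.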

[7] = tested on: Staphylococcus aureus; assay: Antibacterial activity against methicillin-resistant Staphylococcus aureus ATCC 33591 infected in Swiss albino CD-1 mouse compound administered orally bid at 1 hr and 4 hrs post infection; type: functional; settings: ATCC 33591, po
[8] = Metabolic stability in mouse liver mirosomes assessed as compound remaining at 1 uM after 60 mins by LC-MS/MS analysis; type: ADME, tissue-based; settings: liver microsomes, read-out: Stability
Summary of the method: (§2)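 Compound tested at 1 µM in mouse liver microsomes (0.3 mg/mL protein) with 1 mM NADPH in KH₂PO₄ buffer, pH 7.4, at 37 °C. Reactions stopped at 0, 15 and 60 min with acetonitrile containing carbamazepine internal standard. Samples centrifuged and the supernatant analysed by LC-MS/MS.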

[9] = Metabolic stability in mouse liver mirosomes assessed as compound remaining at 1 uM after 15 mins by LC-MS/MS analysis; type: ADME, tissue-based; settings: liver microsomes, read-out: Stability; summary of the method: as §2
[10] = Half life in Swiss albino CD-1 mouse at 10 mg/kg, po administered as single dose; type: ADME, organism-based; parameters: dose 10 mg/kg, route oral; settings: in vivo
Summary of the method: (§3)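 Blood drawn from the retro-orbital plexus into EDTA at set times (sparse sampling, n = 3 per time point). Plasma stored at −20 °C and assayed by LC-MS/MS. Parameters from non-compartmental analysis.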

[11] = AUC in Swiss albino CD-1 mouse at 10 mg/kg, po administered as single dose; type: ADME, organism-based; parameters: dose 10 mg/kg, route oral; settings: plasma; summary of the method: as §3
[12] = Cmax in Swiss albino CD-1 mouse at 10 mg/kg, po administered as single dose; type: ADME, organism-based; parameters: dose 10 mg/kg, route oral; settings: in vivo; summary of the method: as §3

Structure (SMILES) | MIC [1] [µg/mL] | inhibition [2] [%] | MIC [3] [µg/mL] | MIC [4] [µg/mL] | pIC50 [5] | Tmax [6] [h] | ED50 [7] [mg/kg] | remaining at 1 h, 1 µM [8] [%] | remaining at 0.25 h, 1 µM [9] [%] | half-life [10] [h] | AUC [11] [ng·h/mL] | Cmax [12] [ng/mL]
O=C1CCc2cc(/C=C/C(=O)N3CC(OCc4ccccc4)C3)cnc2N1 | 2 (≈ 5.5 µM) | 69 | 2 (≈ 5.5 µM) | 1 (≈ 2.75 µM) | 6.42 |  |  |  |  |  |  | 
CC(=O)Nc1ccc(/C=C/C(=O)N2CC(c3oc4ccccc4c3C)C2)cn1 | 8 (≈ 21.3 µM) | 97 | 1 (≈ 2.66 µM) | 1 (≈ 2.66 µM) | 6.79 |  |  |  |  |  |  | 
O=C1CCc2cc(/C=C/C(=O)N3CC(c4ccccc4)C3)cnc2N1 | 2 (≈ 6 µM) | 80 | 2 (≈ 6 µM) | 1 (≈ 3 µM) | 6.31 |  |  |  |  |  |  | 
O=C1CCc2cc(/C=C/C(=O)N3CC(Cc4nc5ccccc5s4)C3)cnc2N1 | 2 (≈ 4.94 µM) | 41 | 4 (≈ 9.89 µM) | 2 (≈ 4.94 µM) |  |  |  |  |  |  |  | 
Cc1c(C2CN(C(=O)/C=C/c3cnc4c(c3)CCC(=O)N4)C2)oc2ccccc12 | 0.5 (≈ 1.29 µM) | 96 | 0.06 (≈ 0.155 µM) | 0.06 (≈ 0.155 µM) | 6.85 | 2 | 0.9 |  |  |  |  | 
Cc1cc(C2CN(C(=O)/C=C/c3cnc4c(c3)CCC(=O)N4)C2)nc2ccccc12 | > 32 | 84 | > 32 | 32 (≈ 80.3 µM) | 6.62 |  |  |  |  |  |  | 
Cc1c(C2CN(C(=O)/C=C/c3cnc4c(c3)CCC(=O)N4)C2)oc2ccc(Cl)cc12 | 0.5 (≈ 1.19 µM) | 82 | 0.25 (≈ 0.593 µM) | 0.25 (≈ 0.593 µM) | 6.69 | 1 |  |  |  |  |  | 
Cc1c(C2CN(C(=O)/C=C/c3cnc4c(c3)CCC(=O)N4)C2)sc2ccccc12 | 2 (≈ 4.96 µM) | 89 | 0.25 (≈ 0.62 µM) | 0.125 (≈ 0.31 µM) | 6.15 | 4 |  |  |  |  |  | 
CC(=O)NC[C@H]1CN(c2ccc(N3CCOCC3)c(F)c2)C(=O)O1 [LINEZOLID] |  |  |  |  |  |  | 2.8 |  |  |  |  | 
Cc1c(C2CN(C(=O)/C=C/c3ccc(NC(=O)Cn4ccnn4)nc3)C2)oc2ccccc12 | > 32 | 66 | > 32 | > 32 | 6.07 |  |  |  |  |  |  | 
O=C1CCc2cc(/C=C/C(=O)N3CCC3)cnc2N1 | > 32 | 15 | > 32 | > 32 |  |  |  |  |  |  |  | 
O=C1CCc2cc(/C=C/C(=O)N3CC(COc4cccc(F)c4)C3)cnc2N1 | 2 (≈ 5.24 µM) | 89 | 2 (≈ 5.24 µM) | 1 (≈ 2.62 µM) | 6.36 |  |  |  |  |  |  | 
O=C1CCc2cc(/C=C/C(=O)N3CC(COc4ccc(F)cc4)C3)cnc2N1 | 1 (≈ 2.62 µM) | 92 | 0.5 (≈ 1.31 µM) | 0.25 (≈ 0.655 µM) | 6.50 | 2 |  |  |  |  |  | 
O=C1CCc2cc(/C=C/C(=O)N3CC(c4ccccn4)C3)cnc2N1 | 16 (≈ 47.8 µM) | 87 | 8 (≈ 23.9 µM) | 4 (≈ 12 µM) | 6.62 |  |  |  |  |  |  | 
Cc1c(C2CN(C(=O)/C=C/c3cnc4c(c3)CN(C)CC(=O)N4)C2)oc2ccccc12 | 0.5 (≈ 1.2 µM) | 99 | 0.25 (≈ 0.6 µM) | 0.25 (≈ 0.6 µM) | 6.95 |  |  | 6.6 | 25.6 |  |  | 
Cc1c(C2CN(C(=O)/C=C/c3cnc4c(c3)CN(CCN3CCOCC3)CC(=O)N4)C2)oc2ccccc12 | 2 (≈ 3.88 µM) | 100 | 1 (≈ 1.94 µM) | 1 (≈ 1.94 µM) | 6.54 |  |  |  |  |  |  | 
Cc1c(C2CN(C(=O)/C=C/c3cnc4c(c3)CN(CCN3CCOCC3)C(=O)N4)C2)oc2ccccc12 | 2 (≈ 3.99 µM) | 105 | 1 (≈ 1.99 µM) | 1 (≈ 1.99 µM) | 7.24 |  |  |  |  |  |  | 
O=C1CCc2cc(/C=C/C(=O)N3CC(COc4ccccc4F)C3)cnc2N1 | 2 (≈ 5.24 µM) | 99 | 1 (≈ 2.62 µM) | 1 (≈ 2.62 µM) | 6.42 |  |  |  |  |  |  | 
Cc1cccc(OCC2CN(C(=O)/C=C/c3cnc4c(c3)CCC(=O)N4)C2)c1 | 2 (≈ 5.3 µM) | 47 | 2 (≈ 5.3 µM) | 2 (≈ 5.3 µM) |  |  |  |  |  |  |  | 
Cc1c(C2CN(C(=O)/C=C/c3cnc4c(c3)NCCC(=O)N4)C2)oc2ccccc12 | 1 (≈ 2.48 µM) | 92 | 0.5 (≈ 1.24 µM) | 0.25 (≈ 0.621 µM) | 6.50 |  |  |  |  |  |  | 
O=C1CCc2cc(/C=C/C(=O)N3CC(Oc4ccccc4)C3)cnc2N1 | 16 (≈ 45.8 µM) | 35 | 4 (≈ 11.4 µM) | 4 (≈ 11.4 µM) |  |  |  |  |  |  |  | 
O=C1CCc2cc(/C=C/C(=O)N3CC(c4nc5ccccc5s4)C3)cnc2N1 | 1 (≈ 2.56 µM) | 83 | 0.25 (≈ 0.64 µM) | 0.25 (≈ 0.64 µM) | 6.43 | 2 |  |  |  |  |  | 
Cc1ccc(OCC2CN(C(=O)/C=C/c3cnc4c(c3)CCC(=O)N4)C2)cc1 | 2 (≈ 5.3 µM) | 67 | 1 (≈ 2.65 µM) | 1 (≈ 2.65 µM) | 6.04 |  |  |  |  |  |  | 
COc1ccc2oc(C3CN(C(=O)/C=C/c4cnc5c(c4)CCC(=O)N5)C3)c(C)c2c1 | 2 (≈ 4.79 µM) |  | 1 (≈ 2.4 µM) | 0.5 (≈ 1.2 µM) |  |  |  |  |  |  |  | 
O=C1CCc2cc(/C=C/C(=O)N3CC(Oc4nc5ccccc5s4)C3)cnc2N1 | > 32 | 16 | > 32 | > 32 |  |  |  |  |  |  |  | 
O=C1CCc2cc(/C=C/C(=O)N3CC(COc4ccccc4)C3)cnc2N1 | 1 (≈ 2.75 µM) | 81 | 0.25 (≈ 0.688 µM) | 0.25 (≈ 0.688 µM) | 6.58 |  |  |  |  |  |  | 
Cc1c(C2CN(C(=O)/C=C/c3cnc4c(c3)CNCC(=O)N4)C2)oc2ccccc12 | 1 (≈ 2.48 µM) | 83 | 0.25 (≈ 0.621 µM) | 0.25 (≈ 0.621 µM) | 6.42 | 0.5 |  | 76.4 | 96.2 | 8.5 | 9000 | 2250
Cc1ccccc1OCC1CN(C(=O)/C=C/c2cnc3c(c2)CCC(=O)N3)C1 | 1 (≈ 2.65 µM) | 80 | 0.5 (≈ 1.32 µM) | 0.25 (≈ 0.662 µM) | 6.75 | 2 |  |  |  |  |  | 
O=C1CCc2cc(/C=C/C(=O)N3CC(COc4ccc5ccccc5c4)C3)cnc2N1 | > 32 | 68 | 4 (≈ 9.67 µM) | 4 (≈ 9.67 µM) | 5.85 |  |  |  |  |  |  | 
Cc1c(CN(C)C(=O)/C=C/c2cnc3c(c2)CCC(=O)N3)oc2ccccc12 [AFN-1252] | 0.008 (≈ 0.0213 µM) | 100 | 0.008 (≈ 0.0213 µM) | 0.008 (≈ 0.0213 µM) | 7.54 | 1 |  | 17.5 | 55.4 | 1.84 | 2200 | 440
